From ChEMBL document CHEMBL1129798, “Analogues of 10-deazaaminopterin and 5-alkyl-5,10-dideazaaminopterin with the 4-substituted 1-naphthoyl group in the place of 4-substituted benzoyl” (J Med Chem, 1996)

How the values were obtained:
L1210 = experiment: In vitro cell growth inhibitory activity against L1210 cell line; format: functional, cell-based; details: Mus musculus
CCRF S-180 = experiment: In vitro cell growth inhibitory activity against S180 cell line; format: functional, cell-based; details: Mus musculus
HL-60 = experiment: In vitro cell growth inhibitory activity against HL60 cell line; format: functional, cell-based; details: Homo sapiens
Mus musculus [1] = experiment: Compound was compared with MTX for in vivo activity against mammary adenocarcinoma E0771 infected mice at a dose of 24 mg/kg; T/C Treated to Control; format: functional
In short: (§1)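 E0771 mammary adenocarcinoma carried in mice, five mice per test group, with an untreated control group. Dosage is given in mg/kg. Average body weight change (g) and average tumor volume (mm3) were recorded at day 10. T/C is expressed relative to the control group.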

Mus musculus [2] = experiment: Compound was compared with MTX for in vivo activity against mammary adenocarcinoma E0771 infected mice at a dose of 48 mg/kg; T/C Treated to Control; format: functional; in short: as §1

IC50 (L1210) [nM]	IC50 (CCRF S-180) [nM]	IC50 (HL-60) [nM]	SMILES	T/C (Mus musculus [1]) [%]	T/C (Mus musculus [2]) [%]
9	29	9.8	CCc1c(CCc2ccc(C(=O)NC(CCC(=O)O)C(=O)O)c3ccccc23)cnc2nc(N)nc(N)c12 (stereo unspecified)	–	–
8.8	29	9.4	Cc1c(CCc2ccc(C(=O)NC(CCC(=O)O)C(=O)O)c3ccccc23)cnc2nc(N)nc(N)c12 (stereo unspecified)	–	–
1.5	1.7	1.1	Nc1nc(N)c2nc(CCc3ccc(C(=O)NC(CCC(=O)O)C(=O)O)c4ccccc34)cnc2n1 (stereo unspecified)	96	52
